IC50, Activity and inhibition data for 9 compounds are collected here from ChEMBL document CHEMBL4041520, “Novel pyrimidine-2,4-dione-1,2,3-triazole and furo[2,3-d]pyrimidine-2-one-1,2,3-triazole hybrids as potential anti-cancer agents: Synthesis, computational and X-ray analysis and biological evaluation” (Eur J Med Chem, 2017).

For orientation: IC50 means the concentration that inhibits the measured activity by half.

Calls of active or inactive are those of the source. No cut-off for these calls is given here. Where only a bound is given, the exact number is not on record here.

One series relates to SW-620. Kind of series: Antiproliferative activity against human SW620 cells after 72 hrs by MTT assay. As to conditions: SW-620, 72 h. Type of series: functional, cell-based. An outline of the steps:
(§1)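 Monolayers grown in DMEM with 10% FBS and 2 mM L-glutamine at 37 °C, 5% CO2. Cells seeded at 5000 per well on day 0. Compounds added in five 10-fold dilutions (0.01–100 µM), DMSO ≤0.1%, for 72 h. MTT absorbance converted to percentage growth versus untreated wells. IC50 by linear regression of the dose-response curve; highest concentration reported when not reached. Quadruplicate points, three experiments.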
(In general: Tetrazolium dyes change colour on reduction, which living cells bring about.)

A further series concerns CFPAC-1. Kind of series: Antiproliferative activity against human CFPAC-1 cells after 72 hrs by MTT assay. Type of series: functional, cell-based. The settings on record: CFPAC-1, 72 h. In a few lines: as §1
Series [1] concerns HeLa. Kind of series: Induction of apoptosis in human HeLa cells assessed as early apoptotic cells at 2 times antiproliferative IC50 after 48 hrs by Annexin-V FITC/propidium iodide staining based fluorescence microscopic method (reference value: 20.4%). Type of series: functional. In a few lines: (§2)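 Cells seeded in 8-well chamber slides and exposed to compound at 2× IC50 for 48 h. After washing in incubation buffer, Annexin-V-FITC labelling for 15 min at room temperature. Cells fixed with 20% glycerol; PI used as nuclear stain. Scored by fluorescence microscopy as viable (PI-/AnnV-), early apoptotic (PI-/AnnV+), late apoptotic/primary necrotic (PI+/AnnV+) or secondary necrotic (PI+) percentages.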

The next series relates to A549. Kind of series: Antiproliferative activity against human A549 cells after 72 hrs by MTT assay. Type of series: functional, cell-based. The settings on record: A549, 72 h. In a few lines:
as §1

Series [2] relates to HeLa. Kind of series: Antiproliferative activity against human HeLa cells after 72 hrs by MTT assay. Type of series: functional, cell-based. An outline of the steps: as §1
Series [3] in a line: Mitochondrial toxicity in human HepG2 cells grown in presence of galactose. In kind it is cell-based. An outline of the steps:
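HepG2 kept for more than 5 passages in glucose-free DMEM with 10 mM galactose, 2 mM glutamine, 5 mM HEPES, 10% FBS and 1 mM sodium pyruvate.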

Series [4] deals with HeLa. Kind of series: Induction of apoptosis in human HeLa cells assessed as late apoptotic cells at 2 times antiproliferative IC50 after 48 hrs by Annexin-V FITC/propidium iodide staining based fluorescence microscopic method (reference value: 2.3%). In kind it is functional. In a few lines:
as §2

Series [5] deals with HepG2. Kind of series: Antiproliferative activity against human HepG2 cells after 72 hrs by MTT assay. The settings on record: HepG2, 72 h. In kind it is functional, cell-based. In a few lines: as §1
In series [6] the test system is HeLa. Kind of series: Induction of apoptosis in human HeLa cells assessed as viable cells at 2 times antiproliferative IC50 after 48 hrs by Annexin-V FITC/propidium iodide staining based fluorescence microscopic method (reference value: 75%). In kind it is functional. An outline of the steps:
as §2

The subject of series [7] is HeLa. Kind of series: Induction of apoptosis in human HeLa cells assessed as secondary necrotic cells at 2 times antiproliferative IC50 after 48 hrs by Annexin-V FITC/propidium iodide staining based fluorescence microscopic method (reference value: 2.3%). Type of series: functional. In a few lines: as §2
In the next series the test system is NIH3T3. Kind of series: Antiproliferative activity against mouse NIH/3T3 cells after 72 hrs by MTT assay. In kind it is cell-based. As to conditions: NIH3T3, 72 h. In a few lines:
as §1

Series [8] concerns the target Wee1-like protein kinase (Homo sapiens) (UniProt P30291). Kind of series: Inhibition of Wee-1 kinase phosphorylation in human HeLa cells at 2 times antiproliferative IC50 after 48 hrs by Western blot method. In kind it is cell-based. In a few lines: (§3)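 Cells seeded at 200000 per well and treated at 2× IC50 for 48 h. Lysed in RIPA buffer with protease inhibitors. 50 µg protein run on 12% Tris-glycine gels and transferred to PVDF. Blocked in 4% BSA/TBST, probed overnight at 4 °C with anti-p-SK1, ASAH1 or p-Wee1, then HRP secondary. Chemiluminescent detection; densitometry normalized to alpha-tubulin. Two independent experiments, mean ± SD.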
Background: Immunoblotting shows a protein as a band on a membrane.

Series [9] is described as follows: Mitochondrial toxicity in human HepG2 cells grown in presence of glucose. In kind it is cell-based.
In series [10] the target is Wee1-like protein kinase (Homo sapiens) (UniProt P30291). Kind of series: Inhibition of Wee-1 kinase in human HeLa cells assessed as downregulation of ASAH at 2 times antiproliferative IC50 after 48 hrs by Western blot method. Type of series: cell-based. An outline of the steps: as §3
Wee1-like protein kinase (Homo sapiens), sequence (P30291 whole entry, looked up): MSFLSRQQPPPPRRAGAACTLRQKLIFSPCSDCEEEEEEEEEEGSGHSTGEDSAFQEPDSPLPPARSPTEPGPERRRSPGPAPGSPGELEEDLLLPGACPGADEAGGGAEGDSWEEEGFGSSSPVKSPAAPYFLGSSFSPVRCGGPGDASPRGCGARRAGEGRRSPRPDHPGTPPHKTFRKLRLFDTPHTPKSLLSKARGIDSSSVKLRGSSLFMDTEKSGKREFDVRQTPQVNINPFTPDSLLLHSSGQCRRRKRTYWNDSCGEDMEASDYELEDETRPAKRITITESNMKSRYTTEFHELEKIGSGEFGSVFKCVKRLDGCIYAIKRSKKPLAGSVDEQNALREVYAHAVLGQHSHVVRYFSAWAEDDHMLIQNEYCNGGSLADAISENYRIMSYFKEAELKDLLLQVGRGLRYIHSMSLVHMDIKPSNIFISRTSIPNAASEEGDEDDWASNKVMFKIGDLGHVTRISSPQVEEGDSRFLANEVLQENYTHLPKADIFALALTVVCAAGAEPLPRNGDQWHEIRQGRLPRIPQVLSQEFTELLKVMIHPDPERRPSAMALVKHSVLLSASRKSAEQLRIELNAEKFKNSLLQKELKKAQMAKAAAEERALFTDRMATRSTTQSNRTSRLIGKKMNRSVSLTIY
The target is the same in series [11]. Kind of series: Inhibition of Wee-1 kinase in human HeLa cells assessed as reduction in SK1 phosphorylation at 2 times antiproliferative IC50 after 48 hrs by Western blot method. Type of series: cell-based. In a few lines: as §3
For series [12], the system named is HepG2. Kind of series: Induction of apoptosis in human HepG2 cells assessed as early apoptotic cells at 2 times antiproliferative IC50 after 48 hrs by Annexin-V FITC/propidium iodide staining based fluorescence microscopic method (reference value: 0.6%). In kind it is functional. In a few lines:
as §2

Series [13] has as its target Wee1-like protein kinase (Homo sapiens) (UniProt P30291). Kind of series: Inhibition of Wee-1 kinase phosphorylation in human HepG2 cells at 2 times antiproliferative IC50 after 48 hrs by Western blot method. Type of series: cell-based. In a few lines:
as §3

Series [14] relates to HepG2. Kind of series: Induction of apoptosis in human HepG2 cells assessed as viable cells at 2 times antiproliferative IC50 after 48 hrs by Annexin-V FITC/propidium iodide staining based fluorescence microscopic method (reference value: 94.2%). In kind it is functional. In a few lines:
as §2

Series [15] concerns HepG2. Kind of series: Induction of apoptosis in human HepG2 cells assessed as late apoptotic cells at 2 times antiproliferative IC50 after 48 hrs by Annexin-V FITC/propidium iodide staining based fluorescence microscopic method relative to control. Type of series: functional. In a few lines:
as §2

In series [16] the target is Wee1-like protein kinase (Homo sapiens) (UniProt P30291). Kind of series: Inhibition of Wee-1 kinase in human HepG2 cells assessed as downregulation of ASAH at 2 times antiproliferative IC50 after 48 hrs by Western blot method. In kind it is cell-based. In a few lines: as §3
Series [17] has the same target. Kind of series: Inhibition of Wee-1 kinase in human HepG2 cells assessed as reduction in SK1 phosphorylation at 2 times antiproliferative IC50 after 48 hrs by Western blot method. In kind it is cell-based. In a few lines:
as §3

Series [18] concerns HepG2. Kind of series: Induction of apoptosis in human HepG2 cells assessed as secondary necrotic cells at 2 times antiproliferative IC50 after 48 hrs by Annexin-V FITC/propidium iodide staining based fluorescence microscopic method (reference value: 5.2%). Type of series: functional. An outline of the steps:
as §2

Another series deals with WI-38. Kind of series: Antiproliferative activity against human WI38 cells after 72 hrs by MTT assay. The settings on record: WI-38, 72 h. Type of series: cell-based. In a few lines: as §1

Take `O=c1c(Br)cn(Cc2cn(-c3ccccc3F)nn2)c(=O)n1Cc1cn(-c2ccccc2F)nn1`: the IC50 came out at 7.86 µM in the series with SW-620; 4.53 µM in the series with CFPAC-1; 5.33 µM in the series with A549; 1.64 µM with HeLa [2]; 4.67 µM in [3]; 7.11 µM with HepG2 [5]. Also, the IC50 in the series with NIH3T3 was found to be 0.59 µM; in [9] it was 7.11 µM. The Activity in the series on HeLa [1] was found to be 23.9%; in the series with HeLa [4], 1.8%; in the series with HeLa [6] it was 71.3%; in the series on HeLa [7] it was 3%. For the same compound, the inhibition result in series [8], in [10] and in series [11] was “inactive” each time.

In the case of `O=c1c(Br)cn(Cc2cn(-c3cc(Cl)cc(Cl)c3)nn2)c(=O)n1Cc1cn(-c2cc(Cl)cc(Cl)c2)nn1`, the IC50 in the series with SW-620 is > 100 µM; with CFPAC-1, > 100 µM; with A549, 95.8 µM; in the series with HeLa [2], > 100 µM; in the series with HepG2 [5], 42.7 µM; in the series on NIH3T3 it was 4.3 µM.

Consider `O=c1[nH]c(=O)n(Cc2cn(-c3ccccc3F)nn2)cc1Br`, for which the IC50 in the series on SW-620 is ≥ 100 µM; in the series on CFPAC-1, > 100 µM; in the series with A549, > 100 µM; with HeLa [2], 93.9 µM; in the series on HepG2 [5], > 100 µM; with NIH3T3, 59.3 µM.

In the case of `O=c1[nH]c(=O)n(Cc2cn(-c3ccc(F)cc3)nn2)cc1Br`, the IC50 is > 100 µM in the series with SW-620; > 100 µM in the series with CFPAC-1; 64 µM in the series on A549; 72.9 µM with HeLa [2]; 68.9 µM in the series with HepG2 [5]; 50.8 µM in the series on NIH3T3.

Turning to `O=c1c(Br)cn(Cc2cn(-c3ccc(F)cc3)nn2)c(=O)n1Cc1cn(-c2ccc(F)cc2)nn1`, the IC50 was found to be 9.82 µM with SW-620; 6.87 µM with CFPAC-1; 25.4 µM in the series with A549; 12.6 µM with HeLa [2]; 4.57 µM in series [3]; 4.47 µM in the series on HepG2 [5]. The IC50 in the series on NIH3T3 came out at 0.07 µM; in series [9] it was 4.78 µM. Besides, the Activity is 26.6% with HepG2 [12], 72.9% in the series with HepG2 [14], 0% with HepG2 [15] and 0.5% in the series with HepG2 [18]. Besides, the inhibition result in series [13] is “Active”. For the same compound, the inhibition result in [16] and in series [17] was “inactive” in each case.

As to `O=c1c(Br)cn(Cc2cn(-c3ccc(Cl)cc3)nn2)c(=O)n1Cc1cn(-c2ccc(Cl)cc2)nn1`, the concentration for half-maximal inhibition (IC50) amounted to 5.63 µM with SW-620; 5.92 µM with CFPAC-1; 7.41 µM in the series on A549; 6.13 µM with HeLa [2]; 7.1 µM in series [3]; 3.62 µM in the series on HepG2 [5]. The IC50 with NIH3T3 turned out to be 0.37 µM; in [9], 3.82 µM. The Activity in the series with HepG2 [12] is listed as 34.8%; in the series on HepG2 [14], 50%; in the series with HepG2 [15], 0%; with HepG2 [18] it was 15.2%. Also, the inhibition result in [13], in series [16] and in series [17] was “Active” each time.

Take `O=c1[nH]c(=O)n(Cc2cn(-c3cc(Cl)cc(Cl)c3)nn2)cc1Br`: the IC50 in the series on SW-620 turned out to be 9.87 µM; with CFPAC-1 it was 5.51 µM; in the series with A549, 80.7 µM; in the series on HeLa [2] it was 8.42 µM; in the series with HepG2 [5], 7.66 µM; in the series with NIH3T3, 1.16 µM.

Turning to `O=c1[nH]c(=O)n(Cc2cn(-c3ccc(Cl)cc3)nn2)cc1Br`, the IC50 with SW-620 was > 100 µM; with CFPAC-1, 39.5 µM; with A549, 40.9 µM; with HeLa [2] it was 33.3 µM; with HepG2 [5], 19.1 µM; in the series on NIH3T3, 6.7 µM.

`CCCCCc1ccc(C#Cc2c(-c3ccc(CCCCC)cc3)oc3nc(=O)n(Cc4cn(-c5ccccc5F)nn4)cc23)cc1`: the IC50 in the series on SW-620 is 57.1 µM; with CFPAC-1, > 100 µM; in the series on A549, 38.6 µM; in the series on HeLa [2] it was 9 µM; in the series with HepG2 [5] it was 72.5 µM; in the series with WI-38, 7.34 µM.
